Source: ChEMBL document CHEMBL1121523, “Aminoglycoside antibiotics. 3. Epimino derivatives of neamine, ribostamycin, and kanamycin B” (1980)
Converted amounts (≈) assume the structure as drawn.

Assays:
Format in all cases: functional
Escherichia coli [1] = experiment: Minimum inhibitory concentration was measured against Escherichia coli A 20665, in combination with Kanamycin A at specified concentration
In short: (§1)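 The value is the minimum inhibitory concentration of kanamycin A, in µg/mL, against the listed strain. Strains are designated by their inactivating enzyme, e.g. aminoglycoside 3'-phosphotransferase II producers.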

Providencia rettgeri [2] = experiment: Minimum inhibitory concentration was measured against Proteus rettgeri A 21615
Pseudomonas aeruginosa [3] = experiment: Minimum inhibitory concentration was measured against Pseudomonas aeruginosa A 20653, in combination with Kanamycin A at 8 ug/mL concentration; in short: as §1
Escherichia coli [4] = experiment: Minimum inhibitory concentration was measured against Escherichia coli A 20665, in combination with Kanamycin A at 8 ug/mL concentration; in short: as §1
Escherichia coli [5] = experiment: Minimum inhibitory concentration was measured against Escherichia coli A 20507
Pseudomonas aeruginosa [6] = experiment: Minimum inhibitory concentration was measured against Pseudomonas aeruginosa A 20653 in combination with Kanamycin A at specified concentration.; in short: as §1
Escherichia coli [7] = experiment: Minimum inhibitory concentration was measured against Escherichia coli A 20507, in combination with Kanamycin A at 8 ug/mL concentration; in short: as §1
Pseudomonas aeruginosa [8] = experiment: Minimum inhibitory concentration was measured against Pseudomonas aeruginosa A 20357
Pseudomonas aeruginosa [9] = experiment: Minimum inhibitory concentration was measured against Pseudomonas aeruginosa A 20653
Escherichia coli [10] = experiment: Minimum inhibitory concentration was measured against Escherichia coli A 20507, in combination with Kanamycin A at specified concentration; in short: as §1
Escherichia coli [11] = experiment: Minimum inhibitory concentration was measured against Escherichia coli A 20665
Providencia rettgeri [12] = experiment: Minimum inhibitory concentration was measured against Proteus rettgeri A 21615, in combination with Kanamycin A at 8 ug/mL concentration; in short: as §1
Escherichia coli [13] = experiment: Minimum inhibitory concentration was measured against Escherichia coli A 9632
Providencia rettgeri [14] = experiment: Minimum inhibitory concentration was measured against Proteus rettgeri A 21615, in combination with Kanamycin A at specified concentration.; in short: as §1
Providencia rettgeri [15] = experiment: Minimum inhibitory concentration was measured against Proteus rettgeri A 9637
Pseudomonas aeruginosa [16] = experiment: Minimum inhibitory concentration was measured against Pseudomonas aeruginosa A 20357, in combination with Kanamycin A at specified concentration.; in short: as §1
Providencia rettgeri [17] = experiment: Minimum inhibitory concentration was measured against Proteus rettgeri A 9637, in combination with Kanamycin A at 8 ug/mL concentration; in short: as §1
Providencia rettgeri [18] = experiment: Minimum inhibitory concentration was measured against Proteus rettgeri A 9637, in combination with Kanamycin A at specified concentration.; in short: as §1
Escherichia coli [19] = experiment: Minimum inhibitory concentration was measured against Escherichia coli A 9632, in combination with Kanamycin A at 8 ug/mL concentration; in short: as §1
Escherichia coli [20] = experiment: Minimum inhibitory concentration was measured against Escherichia coli A 9632, in combination with Kanamycin A at specified concentration; in short: as §1
Pseudomonas aeruginosa [21] = experiment: Minimum inhibitory concentration was measured against Pseudomonas aeruginosa A 20357, in combination with Kanamycin A at 8 ug/mL concentration; in short: as §1
Pseudomonas aeruginosa [22] = experiment: Minimum inhibitory concentration was measured against Pseudomonas aeruginosa A 20653 in combination with Kanamycin A at 32 ug/mL concentration
In short: (§2)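 Kanamycin A was serially diluted in Mueller-Hinton broth with each epimino derivative held at a fixed 32 µg/mL (8 µg/mL also run). The value is the minimum inhibitory concentration of kanamycin A in the combination against Bristol-numbered strains, read for lowering of kanamycin A MIC in resistant strains.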

Escherichia coli [23] = experiment: Minimum inhibitory concentration was measured against Escherichia coli A 20507, in combination with Kanamycin A at 32 ug/mL concentration; in short: as §2
Providencia rettgeri [24] = experiment: Minimum inhibitory concentration was measured against Proteus rettgeri A 21615, in combination with Kanamycin A at 32 ug/mL concentration; in short: as §2
Providencia rettgeri [25] = experiment: Minimum inhibitory concentration was measured against Proteus rettgeri A 9637, in combination with Kanamycin A at 32 ug/mL concentration; in short: as §2
Escherichia coli [26] = experiment: Minimum inhibitory concentration was measured against Escherichia coli A 20665, in combination with Kanamycin A at 32 ug/mL concentration; in short: as §2
Pseudomonas aeruginosa [27] = experiment: Minimum inhibitory concentration was measured against Pseudomonas aeruginosa A 20357, in combination with Kanamycin A at 32 ug/mL concentration; in short: as §2

| SMILES | MIC (Escherichia coli [1]) | MIC (Providencia rettgeri [2]) | MIC (Pseudomonas aeruginosa [3]) | MIC (Escherichia coli [4]) | MIC (Escherichia coli [5]) | MIC (Pseudomonas aeruginosa [6]) | MIC (Escherichia coli [7]) | MIC (Pseudomonas aeruginosa [8]) | MIC (Pseudomonas aeruginosa [9]) | MIC (Escherichia coli [10]) | MIC (Escherichia coli [11]) | MIC (Providencia rettgeri [12]) | MIC (Escherichia coli [13]) | MIC (Providencia rettgeri [14]) | MIC (Providencia rettgeri [15]) | MIC (Pseudomonas aeruginosa [16]) | MIC (Providencia rettgeri [17]) | MIC (Providencia rettgeri [18]) | MIC (Escherichia coli [19]) | MIC (Pseudomonas aeruginosa [21]) | other results |
| --- | --- | --- | --- | --- | --- | --- | --- | --- | --- | --- | --- | --- | --- | --- | --- | --- | --- | --- | --- | --- | --- |
| NCC1OC(OC2C(NC(=O)OCc3ccccc3)CC(N)C(O)C2O)C2NC2C1O (stereo unspecified) | > 125 µg/mL | > 125 µg/mL | > 125 µg/mL | > 125 µg/mL | > 125 µg/mL | > 125 µg/mL | > 125 µg/mL | > 125 µg/mL | > 125 µg/mL | 63 µg/mL | 125 µg/mL (≈ 285 µM) | > 125 µg/mL | 125 µg/mL (≈ 285 µM) | 63 µg/mL | > 125 µg/mL |  |  |  |  |  |  |
| NCC1OC(OC2C(NC(=O)OCc3ccccc3)CC(N)C(O)C2OC2O[C@H](CO)[C@@H](O)[C@H]2O)C2NC2C1O (stereo partly specified) | > 125 µg/mL | > 125 µg/mL | > 125 µg/mL | > 125 µg/mL | > 125 µg/mL | > 125 µg/mL | 125 µg/mL | > 125 µg/mL | > 125 µg/mL | 63 µg/mL | > 125 µg/mL | 125 µg/mL | > 125 µg/mL | 125 µg/mL | > 125 µg/mL | 4 µg/mL | 0.5 µg/mL | 0.5 µg/mL | 1 µg/mL | 4 µg/mL | MIC (Escherichia coli [20]): 1 µg/mL |
| NCC1OC(OC2C(N)CC(N)C(OC3OC(CO)C(O)C4NC34)C2O)C(N)C(O)C1O (stereo unspecified) | > 125 µg/mL | > 125 µg/mL | > 125 µg/mL | > 125 µg/mL | > 125 µg/mL | > 125 µg/mL | 125 µg/mL | > 125 µg/mL | > 125 µg/mL | 125 µg/mL | > 125 µg/mL | 63 µg/mL | 63 µg/mL (≈ 135 µM) | 63 µg/mL | > 125 µg/mL | 4 µg/mL | 0.5 µg/mL | 0.5 µg/mL | 1 µg/mL | 4 µg/mL | MIC (Escherichia coli [20]): 1 µg/mL |
| NCC1OC(OC2C(N)CC(N)C(OC3OC(CO)C(O)C(N)C3O)C2O)C2NC2C1O (stereo unspecified) | > 125 µg/mL | > 125 µg/mL | > 125 µg/mL | > 125 µg/mL | 125 µg/mL (≈ 269 µM) | > 125 µg/mL | 125 µg/mL | 125 µg/mL (≈ 269 µM) | 125 µg/mL (≈ 269 µM) | 125 µg/mL | 125 µg/mL (≈ 269 µM) | 125 µg/mL | 8 µg/mL (≈ 17.2 µM) | 125 µg/mL | 16 µg/mL (≈ 34.4 µM) | 4 µg/mL | 0.5 µg/mL | 0.5 µg/mL | 0.25 µg/mL | 4 µg/mL |  |
| NC[C@H]1O[C@H](O[C@H]2[C@H](O)[C@@H](O[C@H]3O[C@H](CO)[C@@H](O)[C@H](N)[C@H]3O)[C@H](N)C[C@@H]2N)[C@H](O)[C@@H](O)[C@@H]1O [KANAMYCIN] |  | 125 µg/mL (≈ 258 µM) |  |  | > 125 µg/mL |  |  |  | > 125 µg/mL |  | > 125 µg/mL |  | 2 µg/mL (≈ 4.13 µM) |  | ≤ 0.25 µg/mL |  |  |  |  |  |  |
| NCC1OC(OC2C(NC(=O)OCc3ccccc3)CC(N)C(O)C2O)C(N)C(O)C1O (stereo unspecified) |  | > 125 µg/mL | > 125 µg/mL | > 125 µg/mL | > 125 µg/mL |  | 125 µg/mL | > 125 µg/mL | > 125 µg/mL |  | > 125 µg/mL | 125 µg/mL | > 125 µg/mL |  | > 125 µg/mL |  | 1 µg/mL |  | 2 µg/mL | 4 µg/mL | MIC (Pseudomonas aeruginosa [22]): > 125 µg/mL; MIC (Escherichia coli [23]): 125 µg/mL; MIC (Providencia rettgeri [24]): 125 µg/mL; MIC (Providencia rettgeri [25]): 1 µg/mL; MIC (Escherichia coli [26]): > 125 µg/mL; MIC (Pseudomonas aeruginosa [27]): 4 µg/mL |
| NCC1OC(OC2C(N)CC(N)C(O)C2O)C2NC2C1O (stereo unspecified) |  |  |  |  | > 125 µg/mL |  | 63 µg/mL |  |  | 32 µg/mL |  |  |  |  |  |  |  |  |  |  |  |
